The source made the active and inactive calls. The rule behind the calls is not given here.

For series [1], the target named is T1, Muscarinic acetylcholine receptor M3 (Homo sapiens, UniProt P20309). The experiment in a line: Antagonist activity at human muscarinic acetylcholine M3 receptor expressed in CHO cells assessed as inhibition of acetylcholine-induced calcium mobilization by FLIPR assay. In kind it is functional, cell-based. The essentials: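 Readout: inhibition of acetylcholine-mediated intracellular Ca2+ mobilization in CHO cells stably expressing human recombinant M3 receptor, reported as pIC50. Values are the mean of at least two determinations, standard deviation below 0.3 unless otherwise noted.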
T1 sequence (P20309 whole entry): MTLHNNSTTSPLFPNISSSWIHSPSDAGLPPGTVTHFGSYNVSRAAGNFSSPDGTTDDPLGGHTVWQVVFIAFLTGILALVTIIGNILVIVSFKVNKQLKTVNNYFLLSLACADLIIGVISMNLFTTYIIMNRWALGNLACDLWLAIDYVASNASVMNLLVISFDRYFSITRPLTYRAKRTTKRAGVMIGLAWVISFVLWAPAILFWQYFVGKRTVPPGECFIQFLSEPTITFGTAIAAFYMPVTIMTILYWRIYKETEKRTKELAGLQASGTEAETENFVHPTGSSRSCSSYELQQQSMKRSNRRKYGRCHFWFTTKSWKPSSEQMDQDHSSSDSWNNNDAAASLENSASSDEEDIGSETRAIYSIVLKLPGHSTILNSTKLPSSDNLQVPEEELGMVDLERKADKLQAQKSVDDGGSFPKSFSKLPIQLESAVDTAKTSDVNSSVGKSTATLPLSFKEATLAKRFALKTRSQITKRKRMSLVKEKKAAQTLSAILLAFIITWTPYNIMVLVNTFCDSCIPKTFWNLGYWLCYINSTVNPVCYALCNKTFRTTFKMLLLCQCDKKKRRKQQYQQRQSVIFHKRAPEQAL
(In general: Calcium flux is commonly read through the fluorescence of an indicator in the cells.)

For series [2], the target named is T2, Muscarinic acetylcholine receptor M1 (Homo sapiens, UniProt P11229).
T2 sequence (P11229 whole entry): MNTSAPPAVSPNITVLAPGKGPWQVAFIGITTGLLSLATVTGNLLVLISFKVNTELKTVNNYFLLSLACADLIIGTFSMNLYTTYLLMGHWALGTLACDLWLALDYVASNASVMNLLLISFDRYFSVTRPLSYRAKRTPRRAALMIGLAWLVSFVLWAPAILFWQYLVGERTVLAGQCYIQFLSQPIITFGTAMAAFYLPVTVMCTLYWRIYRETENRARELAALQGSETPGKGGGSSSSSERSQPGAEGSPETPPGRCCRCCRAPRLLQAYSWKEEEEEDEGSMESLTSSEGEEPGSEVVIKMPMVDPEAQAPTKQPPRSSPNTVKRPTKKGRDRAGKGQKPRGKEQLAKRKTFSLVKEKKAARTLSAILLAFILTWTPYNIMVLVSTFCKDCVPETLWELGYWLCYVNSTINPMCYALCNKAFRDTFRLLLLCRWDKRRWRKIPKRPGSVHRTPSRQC
The experiment in a line: Antagonist activity at human muscarinic acetylcholine M1 receptor expressed in CHO cells assessed as inhibition of acetylcholine-induced calcium mobilization by FLIPR assay. In kind it is functional, cell-based. The essentials:
(§1)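 Readout: inhibition of acetylcholine-mediated intracellular Ca2+ mobilization in CHO cells expressing the human receptor subtype, reported as pIC50. Values are the mean of at least two determinations, standard deviation below 0.3 unless otherwise noted.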

Series [3] addresses T3, Muscarinic acetylcholine receptor M2 (Homo sapiens, UniProt P08172).
T3 sequence (P08172 whole entry): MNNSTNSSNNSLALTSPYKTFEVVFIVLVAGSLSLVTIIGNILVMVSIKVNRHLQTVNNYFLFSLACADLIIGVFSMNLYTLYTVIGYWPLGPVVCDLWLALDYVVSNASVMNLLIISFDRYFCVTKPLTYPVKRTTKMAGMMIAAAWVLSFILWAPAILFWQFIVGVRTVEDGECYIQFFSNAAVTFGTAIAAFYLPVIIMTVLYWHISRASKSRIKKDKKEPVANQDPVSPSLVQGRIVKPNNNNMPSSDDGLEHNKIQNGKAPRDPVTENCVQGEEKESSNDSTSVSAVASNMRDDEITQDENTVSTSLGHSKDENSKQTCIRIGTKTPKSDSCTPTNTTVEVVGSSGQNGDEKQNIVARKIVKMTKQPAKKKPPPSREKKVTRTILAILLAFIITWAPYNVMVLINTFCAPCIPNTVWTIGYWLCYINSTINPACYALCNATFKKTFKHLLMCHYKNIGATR
Kind of series: Antagonist activity at human muscarinic acetylcholine M2 receptor expressed in CHO cells coexpressed with Gqi5 assessed as inhibition of acetylcholine-induced calcium mobilization by FLIPR assay. The class given is functional, cell-based. In short, it runs like this:
as §1

In series [4] the target is Muscarinic acetylcholine receptor M1 and M3 (Homo sapiens) (UniProt P20309+P11229). Kind of series: Selectivity for human muscarinic acetylcholine M3 receptor over human muscarinic acetylcholine M1 receptor. The essentials: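 Ratio of M1 to M3 potency from FLIPR functional assays measuring inhibition of acetylcholine-induced intracellular Ca²⁺ mobilization. The M3 assay used CHO cells stably expressing human recombinant M3 receptor; the M1 assay is described only as a FLIPR assay. pIC50 values are the mean of at least two determinations.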
Chain of Muscarinic acetylcholine receptor M1 and M3 (Homo sapiens) (P20309 whole entry, looked up, one chain of several): as the sequence (P20309 whole entry) above

The target in series [5] is T1, Muscarinic acetylcholine receptor M3. The experiment in a line: Antagonist activity at human muscarinic acetylcholine M3 receptor expressed in CHO cells assessed as inhibition of acetylcholine-induced calcium mobilization by single concentration kinetic FLIPR assay. The class given is functional, cell-based. Conditions: read-out: pA2 (converted). The essentials:
(§2)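 CHO cells stably expressing the human recombinant muscarinic receptor subtype, in a fluorometric imaging plate reader (FLIPR) assay. Read-out is inhibition of acetylcholine-mediated intracellular Ca2+ mobilization. Results are the mean of at least two determinations.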

The target of series [6] is Muscarinic acetylcholine receptor M3 (Homo sapiens). Kind of series: Selectivity for human muscarinic acetylcholine M3 receptor over human muscarinic acetylcholine M2 receptor.
Series [7] deals with T3, Muscarinic acetylcholine receptor M2. Kind of series: Antagonist activity at human muscarinic acetylcholine M2 receptor expressed in CHO cells coexpressed with Gqi5 assessed as inhibition of acetylcholine-induced calcium mobilization by single concentration kinetic FLIPR assay. Conditions: read-out: pA2 (converted). In kind it is functional, cell-based. The essentials:
as §2

The subject of series [8] is Mus musculus. The experiment in a line: Inhibition of methacholine-induced bronchoconstriction in conscious BALB/c mouse at 5 ug, intranasally administered as single dose after 5 hrs 15 mins. The class given is functional, organism-based. In short, it runs like this: (§3)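 Conscious mice given a single intranasal dose of 5 µg/animal, then challenged with methacholine to induce bronchoconstriction. Inhibition of bronchoconstriction was assessed at set times after dosing.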

Series [9] has as its target T2, Muscarinic acetylcholine receptor M1. The experiment in a line: Antagonist activity at human muscarinic acetylcholine M1 receptor expressed in CHO cells assessed as inhibition of acetylcholine-induced calcium mobilization by single concentration kinetic FLIPR assay. Conditions: read-out: pA2 (converted). The class given is functional, cell-based. The essentials:
as §2

Series [10] has as its system Mus musculus. Kind of series: Inhibition of methacholine-induced bronchoconstriction in conscious BALB/c mouse at 5 ug, intranasally administered as single dose after 24 hrs. In kind it is functional. Set-up: scale not given: the % may be the effect or the level left. The essentials: as §3
Series [11] relates to Mus musculus. Kind of series: Inhibition of methacholine-induced bronchoconstriction in conscious BALB/c mouse at 5 ug, intranasally administered as single dose after 48 hrs. Set-up: scale not given: the % may be the effect or the level left. In kind it is functional. The essentials: as §3
Series [12] can be described thus: Clearance in Sprague-Dawley rat at 2.2 mg/kg, iv and 4.8 mg/kg, po. In kind it is ADME, organism-based. Conditions: in vivo.
Series [13] can be described thus: Permeability across artificial membrane. In kind it is ADME. Conditions: PAMPA; read-out: permeability. In general terms: The PAMPA barrier holds no transporters, so it reflects passive diffusion.
Another series concerns the target Cytochrome P450 2C9 (Homo sapiens, UniProt P11712). The experiment in a line: Inhibition of CYP2C9. In kind it is ADME.
Series [14] is described as follows: Half life in Sprague-Dawley rat at 2.2 mg/kg, iv and 4.8 mg/kg, po. The class given is ADME, organism-based. Conditions: in vivo.
The next series addresses Cytochrome P450 2D6 (Homo sapiens, UniProt P10635). The experiment in a line: Inhibition of CYP2D6. In kind it is ADME.
A further series addresses Cytochrome P450 2C19 (Homo sapiens, UniProt P33261). Kind of series: Inhibition of CYP2C19. In kind it is ADME.
A short description of series [15]: Antagonist activity at alpha1 nicotinic acetylcholine receptor. The class given is functional.
A short description of series [16]: Antagonist activity at alpha3 nicotinic acetylcholine receptor. The class given is functional.
Series [17] is described as follows: Volume of distribution at steady state in Sprague-Dawley rat at 2.2 mg/kg, iv and 4.8 mg/kg, po. The class given is ADME, organism-based. Conditions: in vivo, read-out: Vdss.
Series [18] concerns Cavia porcellus. The experiment in a line: Inhibition of acetylcholine-induced bronchoconstriction in conscious Dunkin-Hartley guinea pig assessed as enhanced pause at 2.5 ug, intratracheally administered as single dose after 4 hrs.
Series [19] has as its system Cavia porcellus. The experiment in a line: Inhibition of acetylcholine-induced bronchoconstriction in conscious Dunkin-Hartley guinea pig assessed as enhanced pause at 2.5 ug, intratracheally administered as single dose after 24 hrs.
Series [20] concerns the target T4, Substance-K receptor (Homo sapiens) (UniProt P21452).
T4 sequence (whole entry): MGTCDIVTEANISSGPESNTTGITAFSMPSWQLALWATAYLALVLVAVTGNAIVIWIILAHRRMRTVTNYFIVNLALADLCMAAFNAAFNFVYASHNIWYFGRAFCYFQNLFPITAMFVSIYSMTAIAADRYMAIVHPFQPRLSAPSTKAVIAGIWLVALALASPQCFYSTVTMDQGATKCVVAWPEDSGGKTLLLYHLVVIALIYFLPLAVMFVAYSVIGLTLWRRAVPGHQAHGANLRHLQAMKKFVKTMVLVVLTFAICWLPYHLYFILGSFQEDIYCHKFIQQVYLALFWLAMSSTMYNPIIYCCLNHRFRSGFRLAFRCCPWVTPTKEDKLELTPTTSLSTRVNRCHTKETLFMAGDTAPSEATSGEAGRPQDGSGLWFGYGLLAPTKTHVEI
Kind of series: Inhibition of NK2 receptor at 1 uM.

Chain of Cytochrome P450 2C19 (P33261 whole entry): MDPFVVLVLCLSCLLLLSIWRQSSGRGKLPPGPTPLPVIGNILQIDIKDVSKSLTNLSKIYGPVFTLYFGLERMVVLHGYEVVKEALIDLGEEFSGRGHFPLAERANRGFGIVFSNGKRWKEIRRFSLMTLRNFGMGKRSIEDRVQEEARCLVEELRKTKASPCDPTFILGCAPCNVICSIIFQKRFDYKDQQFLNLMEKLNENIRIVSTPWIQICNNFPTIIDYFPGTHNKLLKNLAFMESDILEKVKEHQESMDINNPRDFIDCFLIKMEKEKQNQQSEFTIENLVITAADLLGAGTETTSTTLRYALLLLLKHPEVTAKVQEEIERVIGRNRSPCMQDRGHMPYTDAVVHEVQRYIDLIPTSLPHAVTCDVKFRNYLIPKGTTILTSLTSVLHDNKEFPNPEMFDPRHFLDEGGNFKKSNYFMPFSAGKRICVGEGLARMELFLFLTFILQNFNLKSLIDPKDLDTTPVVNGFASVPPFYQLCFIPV
Chain of Cytochrome P450 2C9 (P11712 whole entry): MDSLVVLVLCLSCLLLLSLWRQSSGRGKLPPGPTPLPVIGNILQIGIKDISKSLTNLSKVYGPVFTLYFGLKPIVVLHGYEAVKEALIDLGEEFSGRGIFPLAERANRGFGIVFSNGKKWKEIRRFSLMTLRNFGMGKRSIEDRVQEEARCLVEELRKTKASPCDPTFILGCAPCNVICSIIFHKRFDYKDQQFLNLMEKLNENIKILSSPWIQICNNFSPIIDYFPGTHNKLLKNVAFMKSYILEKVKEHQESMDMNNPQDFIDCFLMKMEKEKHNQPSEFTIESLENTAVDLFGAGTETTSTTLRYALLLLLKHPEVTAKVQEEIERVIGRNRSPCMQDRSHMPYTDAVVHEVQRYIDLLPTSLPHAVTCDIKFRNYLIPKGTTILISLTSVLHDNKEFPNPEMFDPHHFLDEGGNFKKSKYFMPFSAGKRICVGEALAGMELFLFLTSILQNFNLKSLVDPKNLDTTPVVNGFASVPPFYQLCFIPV
Chain of Cytochrome P450 2D6 (P10635 whole entry): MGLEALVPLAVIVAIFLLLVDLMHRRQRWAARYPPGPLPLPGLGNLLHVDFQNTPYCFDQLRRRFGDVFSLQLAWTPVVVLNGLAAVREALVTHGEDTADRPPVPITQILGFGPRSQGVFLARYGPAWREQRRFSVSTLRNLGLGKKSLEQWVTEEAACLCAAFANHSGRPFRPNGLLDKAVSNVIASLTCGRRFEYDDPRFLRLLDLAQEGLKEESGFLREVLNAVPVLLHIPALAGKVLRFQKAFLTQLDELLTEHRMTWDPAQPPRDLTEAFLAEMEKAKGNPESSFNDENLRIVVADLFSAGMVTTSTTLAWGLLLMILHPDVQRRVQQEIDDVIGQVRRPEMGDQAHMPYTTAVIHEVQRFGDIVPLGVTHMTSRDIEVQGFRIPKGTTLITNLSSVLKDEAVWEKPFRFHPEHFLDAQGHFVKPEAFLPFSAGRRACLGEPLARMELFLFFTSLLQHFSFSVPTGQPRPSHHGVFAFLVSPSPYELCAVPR

Turning to `CCOC(=O)c1ccc(NC(=O)N[C@@H](Cc2ccc(O)cc2)C(=O)NC2CCN(Cc3ccc(O)cc3)C2)cc1` (stereo not given in full), the figures for the IC50 in series [1], in [2] and in series [3] were 0.02 µM, 2 µM and 0.158 µM, respectively. Further, the Selectivity ratio in series [4] came out at 100.

In the case of `CCOC(=O)c1ccc(NC(=O)N[C@@H](Cc2ccc(O)cc2)C(=O)N[C@@H]2CCN(Cc3ccc(O)cc3)C2)cc1`, the results for the IC50 in [1], in [2] and in series [3] were 1.58 µM, 3.98 µM and 1.58 µM, respectively.

Regarding `CCOC(=O)c1ccc(NC(=O)N[C@H](Cc2ccc(O)cc2)C(=O)N[C@@H]2CCN(Cc3ccc(O)cc3)C2)cc1`, the IC50 in [1], in series [2] and in series [3] was 20 µM each time.

On to `CCOC(=O)c1ccc(NC(=O)N[C@@H](Cc2ccc(O)cc2)C(=O)N[C@H]2CCN(Cc3ccc(O)cc3)C2)cc1`, for which the IC50 – broadly, the concentration at which inhibition is half-maximal – was 0.0158 µM in [1], 1 µM in [2] and 0.126 µM in series [3]. Further, the Selectivity ratio in [4] was found to be 80.

As for `CCOC(=O)c1ccc(NC(=O)N[C@H](Cc2ccc(O)cc2)C(=O)N[C@H]2CCN(Cc3ccc(O)cc3)C2)cc1`, the results for the IC50 in series [1], in series [2] and in series [3] were 3.16 µM, 12.6 µM and 5.01 µM, respectively.

Take `Cc1cn2cc(CNC(=O)[C@H](Cc3ccc(O)cc3)NC(=O)Nc3ccc(C(=O)OC(C)C)cc3)[n+](Cc3ccc4ccccc4c3)c2s1.O=C([O-])C(F)(F)F`: the Kb in series [5] was 25.1 pM; in [7] it was 0.00158 µM; in [9] it was 0.000794 µM. Besides, in series [6], the pA2 (commonly a measure of antagonist potency on a negative log scale) stood at 10.6. For the same molecule, in the series on Mus musculus [8], the result was Active. Moreover, the Activity in the series on Mus musculus [10] is above 80%; in the series with Mus musculus [11] it was above 60%. Also, the Selectivity ratio in series [4] was found to be 30.

In turn, `CC(C)OC(=O)c1ccc(NC(=O)N[C@@H](Cc2ccc(O)cc2)C(=O)N[C@H]2CCC[N+](C)(Cc3cccc(O)c3)C2)cc1.[I-]` (stereo not given in full) displayed a clearance in series [12] of 15 mL/min/kg. The Papp in series [13] was below 0.3 ×10⁻⁶ cm/s. Also, the results for the IC50 against Cytochrome P450 2C9, at Cytochrome P450 2D6 and at Cytochrome P450 2C19 were above 10 µM, 3.98 µM and above 10 µM, respectively. In addition, in series [7], the Kb is 0.001 µM. The outcome in the series on Mus musculus [8] was Active. Besides, the half-life (usually the time in which the quantity being followed falls by half) in series [14] was 1.1 h. Also, the Activity in the series with Mus musculus [10] was above 80%; with Mus musculus [11], above 30%. The pIC50 in series [15] and in [16] was 6.1 each time. For the same molecule, in series [17], the Vd was found to be 0.55 L/kg.

Consider `Cc1cn2cc(CNC(=O)[C@H](Cc3ccc(O)cc3)NC(=O)Nc3ccc(C(=O)OC4CCCCC4)s3)[n+](Cc3ccc4ccccc4c3)c2s1.[I-]`, for which the “inhibition (INH)” value came to 93% in the series on Cavia porcellus [18] and 88% in the series with Cavia porcellus [19]. The Kb was 12.6 pM in series [5], 0.0002 µM in series [7] and 0.000316 µM in series [9]. For the same molecule, the inhibition (usually how much of the control response was suppressed) in [20] is 74%. In series [4], the Selectivity ratio amounted to 25.
